In data set [1] the test system is HK1. The data set is described as follows: Flow cytometric analysis of cell cycle progression. Format: cell-based, human. The method, boiled down: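 HK1 cells were seeded at 1.0x10^5 cells/0.5 ml/well in 12-well plates. After 2 h, test compound was added at 5 nM, 10 nM or 1 µM, alone or combined. Exposure lasted 2-3 days. Adherent and floating cells were pelleted and stained in hypotonic buffer (propidium iodide, RNase A, sodium citrate, Triton X) on ice, in the dark, for 10 min. ≥10,000 events were acquired by flow cytometry, and DNA-content histograms were modelled for cycle phases.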
For orientation: A flow cytometer gives signals particle by particle.

For data set [2], the system named is HK1. The data set is described as follows: MTS assay, HK1. Format: cell-based, human. The note with it: read-out: IC50 value. The method, boiled down: (§1)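 Cell lines were seeded per well in 96-well plates: C666-1 at 30,000, HK1 at 10,000, NP69SV40T at 15,000 and NP460hTert at 15,000. After 2 h at 37°C in 5% CO2, test compound was added at 0.8-200 nM (rocaglates) or 0.15-20 µM (second compound). Vehicle was 0.1% DMSO final, or NaH2PO4. MTS was added after 1-3 days for 1-4 h, reading A490 minus A630. IC50 was fitted from % signal versus vehicle.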
A general note: Formazan colour is commonly taken as a measure of viable cells.

The subject of a further data set is NP69SV40T. In words: MTS assay, NP69SV40T. The note with it: read-out: IC50 value. Format: cell-based, human. The method, boiled down: as §1
The next data set deals with NP460hTert. The data set is described as follows: MTS assay, NP460hTert. Format: cell-based, human. The note with it: read-out: IC50 value. The method, boiled down:
as §1

For data set [3] the following is noted: advanced hematologic malignancy patients; phase I dose-escalation; cited from earlier work.
The subject of data set [4] is HK1. The data set is described as follows: FITC Annexin V/PI apoptosis assay. Format: cell-based, human. To be noted: 3 days post-treatment, 1 μM. The method, boiled down:
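HK1 cells were seeded at 1.0x10^5 cells/0.5 ml/well in 12-well plates. After ~2 h, test compound was added at 5 nM, 10 nM or 1 µM, alone or combined, for 3 days. Adherent and floating cells were stained with FITC-Annexin V and PI in binding buffer for 15 min in the dark. Samples were diluted, kept on ice and analysed by flow cytometry, acquiring 10,000 events per sample.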

For another data set, the system named is normal bone marrow cells. The note with it: 1 µΜ, two days; cited from earlier work.
Data set [5] deals with NPC cell lines or nasopharyngeal epithelial cells. In words: MTS assay, summary over cell lines. Format: cell-based. The note with it: Homo sapiens, read-out: IC50 values. The method, boiled down:
as §1

The test system of another data set is C666-1. In words: MTS assay, C666-1. Format: cell-based, human. The method, boiled down: as §1
The conditions of data set [6]: toxicity studies mostly in murine models; cited from earlier work.
Setting [7] is: silvestrol 5 nM, episilvestrol 10 nM or combination with 1 µM CX-5461.

SMILES strings stand for the structures. Like-named read-outs stand apart in the source and are kept apart here. Some results are limits rather than exact numbers.

This is an account of results in article PMC12400138 (Molecular and Clinical Oncology, 2025).

For orientation: IC50 means the point on the concentration scale where inhibition reaches its midpoint.

Turning to `Cc1cnc(CNC(=O)c2c(=O)c3ccc(N4CCCN(C)CC4)nc3n3c2sc2ccccc23)cn1` [CX-5461, reference compound], the cell cycle arrest result in the data set with HK1 [1] (1 µM) was “arrested cells at S-phase and G2/M”. Moreover, the half-inhibitory concentration (IC50) was 2000 nM with HK1 [2] (Homo sapiens, HK-1, 24 h); 1000 nM with HK1 [2] (Homo sapiens, HK-1, 48 h); 6000 nM in the data set with NP69SV40T (Homo sapiens, 24 h); 1000 nM in the data set on NP69SV40T (Homo sapiens, 48 h); 500 nM in the data set on NP460hTert (Homo sapiens, 24 h); 400 nM in the data set on NP460hTert (Homo sapiens, 48 h). Also, the 50% inhibitory concentration (IC50) in data set [5] is 400 to 6000 nM. Moreover, the tolerability result in data set [3] was “well tolerated”. The “% apoptosis (percentage of total apoptosis)” value in the data set with HK1 [4] is less than 20%. Moreover, in the data set on normal bone marrow cells, the cell death entry is on record as “minimal cell death”.
Consider `COC(=O)[C@H]1[C@@H](O)[C@@]2(O)c3c(OC)cc(O[C@@H]4O[C@@H]([C@@H](O)CO)CO[C@H]4OC)cc3O[C@@]2(c2ccc(OC)cc2)[C@@H]1c1ccccc1` [Episilvestrol, episilvestrol], for which, in the data set on HK1 [1] (setting [7]), the cell cycle arrest entry is “arrested cells at G0/G1”. In addition, the IC50 was determined as 60 nM in the data set with HK1 [2] (HK1, 1 day post-treatment); 13 nM in the data set on HK1 [2] (HK1, 2 days post-treatment); 10 nM in the data set on HK1 [2] (HK1, 3 days post-treatment); 68 nM with NP69SV40T (NP69SV40T, 1 day post-treatment); 19 nM in the data set on NP69SV40T (NP69SV40T, 2 days post-treatment); 10 nM in the data set with NP69SV40T (NP69SV40T, 3 days post-treatment). Besides, the concentration for half-maximal inhibition (IC50) amounted to 14 nM in the data set with NP460hTert (NP460hTert, 1 day post-treatment); 20 nM in the data set on NP460hTert (NP460hTert, 2 days post-treatment); 10 nM in the data set with NP460hTert (NP460hTert, 3 days post-treatment); 56 nM in the data set on C666-1 (read-out: IC50 value, 1 day post-treatment); 18 nM in the data set on C666-1 (read-out: IC50 value, 2 days post-treatment); 10 nM in the data set on C666-1 (read-out: IC50 value, 3 days post-treatment).
For `COC(=O)[C@H]1[C@@H](O)[C@@]2(O)c3c(OC)cc(O[C@@H]4O[C@@H]([C@H](O)CO)CO[C@H]4OC)cc3O[C@@]2(c2ccc(OC)cc2)[C@@H]1c1ccccc1` [Silvestrol, silvestrol], in the data set with HK1 [1] (setting [7]), the cell cycle arrest entry is “arrested cells at G0/G1”. The IC50 with HK1 [2] (Homo sapiens, HK-1, 24 h) worked out at 132 nM; in the data set with HK1 [2] (Homo sapiens, HK-1, 48 h) it was 7 nM; in the data set with NP69SV40T (Homo sapiens, 24 h), 58 nM; in the data set with NP69SV40T (Homo sapiens, 48 h), 8 nM; in the data set on NP460hTert (Homo sapiens, 24 h), 9 nM; in the data set with NP460hTert (Homo sapiens, 48 h), 9 nM. For the same molecule, in data set [6], the tolerability result is given as “well tolerated”.
